Each block holds one molecule with its values, some of them ahead of it. Activity calls are given as the source filed them. The calls are words filed in the database; no cut-off is given here.
How the values were obtained:
[1] = target: T1, Tyrosinase (Agaricus bisporus) (UniProt O42713); details: at 25 µM
T1 sequence (whole entry): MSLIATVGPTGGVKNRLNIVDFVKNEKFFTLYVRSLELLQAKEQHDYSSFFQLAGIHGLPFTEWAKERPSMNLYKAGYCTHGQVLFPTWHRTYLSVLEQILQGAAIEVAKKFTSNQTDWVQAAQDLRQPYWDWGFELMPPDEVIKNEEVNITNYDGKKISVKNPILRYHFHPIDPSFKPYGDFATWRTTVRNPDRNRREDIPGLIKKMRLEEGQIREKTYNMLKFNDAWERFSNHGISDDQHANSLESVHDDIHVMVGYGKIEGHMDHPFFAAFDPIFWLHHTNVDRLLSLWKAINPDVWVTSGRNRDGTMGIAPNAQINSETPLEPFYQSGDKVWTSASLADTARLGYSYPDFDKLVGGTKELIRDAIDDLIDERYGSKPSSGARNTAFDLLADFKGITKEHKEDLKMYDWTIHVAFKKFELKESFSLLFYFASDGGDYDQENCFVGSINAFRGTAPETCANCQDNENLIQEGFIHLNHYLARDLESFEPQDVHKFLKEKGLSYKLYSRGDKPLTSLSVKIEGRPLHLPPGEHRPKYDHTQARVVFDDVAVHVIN

B16-F10 [2] = assay: Antimelanogenic activity in alpha-MSH-stimulated mouse B16F10 cells assessed as reduction in melanin content at 25 uM treated at 24 hrs post alpha-MSH stimulation and measured after 24 hrs relative to control; format: functional; parameters: scale not given: the % may be the effect or the level left
Outline: (§1)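 Cells grown in 24-well plates for 24 h, then stimulated with 1 µM α-MSH and treated with 0, 5, 10 or 25 µM test agent (kojic acid 25 µM as reference) for 24 h. Washed with PBS, melanin dissolved in 200 µL 1N NaOH, absorbance read at 405 nm. Triplicate; means ± SEM, one-way ANOVA with Tukey's test.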

[3] = target: T1, Tyrosinase (Agaricus bisporus); assay: Potency index, ratio of compound effect to kojic acid effect for inhibition of mushroom tyrosinase at 25 uM using L-tyrosine as substrate
B16-F10 [4] = assay: Cytotoxicity against mouse B16F10 cells assessed as reduction in cell viability at 5 to 25 uM after 24 hrs by WST8 assay; format: cell-based; details: b16-f10, 24 h
Outline: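 Murine B16F10 cells in DMEM with 10% FBS and penicillin/streptomycin at 37 °C, 5% CO2, in 96-well plates. Pre-cultured cells exposed to 0, 5, 10 or 25 µM for 24 h. WST-8 reagent then added for 30 min to 2 h, absorbance read at 450 nm, viability given as % of control. Triplicate; means ± SEM.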

[5] = target: T2, Tyrosinase (Mus musculus) (UniProt P11344); assay: Inhibition of tyrosinase in alpha-MSH-stimulated mouse B16F10 cells assessed as reduction in dopachrome production using L-DOPA as substrate measured after 24 hrs by spectrophotometric method
T2 sequence (whole entry): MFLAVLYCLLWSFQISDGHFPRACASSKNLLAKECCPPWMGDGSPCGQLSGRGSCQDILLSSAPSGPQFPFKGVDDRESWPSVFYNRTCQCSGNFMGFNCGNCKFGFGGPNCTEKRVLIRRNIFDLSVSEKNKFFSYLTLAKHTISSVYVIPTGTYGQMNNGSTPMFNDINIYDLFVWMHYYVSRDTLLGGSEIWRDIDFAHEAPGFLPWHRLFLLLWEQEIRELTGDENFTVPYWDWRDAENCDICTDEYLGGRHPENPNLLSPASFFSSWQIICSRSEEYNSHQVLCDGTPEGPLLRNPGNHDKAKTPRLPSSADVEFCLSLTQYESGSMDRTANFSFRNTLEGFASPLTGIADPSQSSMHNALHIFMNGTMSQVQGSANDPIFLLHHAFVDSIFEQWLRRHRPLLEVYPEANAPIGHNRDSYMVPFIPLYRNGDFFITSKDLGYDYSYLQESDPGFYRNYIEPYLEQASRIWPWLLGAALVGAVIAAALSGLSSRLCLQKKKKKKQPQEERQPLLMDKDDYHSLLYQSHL
Outline: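 B16F10 cells activated with 1 µM α-MSH, then given 0, 5, 10 or 25 µM test agent or 25 µM kojic acid for 24 h. Cells washed with PBS and lysed in 50 mM PBS pH 6.8 with 0.1 mM PMSF and 1% Triton X-100. Lysate frozen at -80 °C for 30 min, spun 12,000 rpm 30 min at 4 °C. Supernatant (80 µL) mixed with 20 µL 10 mM L-dopa, 37 °C for 30 min, OD read at 500 nm. Triplicate.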

B16-F10 [6] = assay: Antimelanogenic activity in alpha-MSH-stimulated mouse B16F10 cells assessed as reduction in melanin content treated at 24 hrs post alpha-MSH stimulation and measured after 24 hrs; format: functional, cell-based
Outline: as §1

Tyrosinase = target: T3, Tyrosinase (Agaricus bisporus, UniProt O42713); assay: Inhibition of mushroom tyrosinase using L-tyrosine as substrate incubated for 30 mins by spectrophotometric method
T3 sequence (O42713 whole entry): T1 sequence (whole entry)
Outline: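 Mushroom tyrosinase with test sample (final 25 µM) in substrate mix of 14.7 mM potassium phosphate buffer and 293 µM L-tyrosine (1:1, v/v), incubated 30 min at 37 °C. Dopachrome absorbance read at 450 nm; % inhibition calculated against untreated control. Kojic acid 25 µM and arbutin 400 µM as positive controls. Triplicate; means ± SEM.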

[7] = target: T1, Tyrosinase (Agaricus bisporus); assay: Competitive inhibition of mushroom tyrosinase at 10 to 40 nM using varying levels of L-tyrosine as substrate by Lineweaver-Burk plot analysis
Outline: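 Mushroom tyrosinase (200 units) with inhibitor at 10, 20 and 40 nM and L-tyrosine 0.03125 to 16 mM, in 50 mM potassium phosphate pH 6.5. Initial dopachrome formation rate taken as ΔOD475/min. Km and Vmax from Lineweaver–Burk plots (1/V vs 1/[S]); Ki from modified Michaelis–Menten equation. Triplicate.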

Structure (SMILES): O=C1CC(c2ccc(O)c(O)c2)c2ccccc2N1 (configuration not stated)
- inhibition [1]: inactive

Structure (SMILES): O=c1cc(CO)occ1O [KOJIC ACID]
- Activity (B16-F10 [2]): 44.26%

Structure (SMILES): O=C(/C=C/c1ccc(O)cc1)NCc1ccccc1
- inhibition [1]: inactive

Structure (SMILES): COc1cc(C2CC(=O)Nc3ccccc32)ccc1O (configuration not stated)
- inhibition [1]: inactive

Structure (SMILES): O=C(/C=C/c1ccc(O)cc1O)NCc1ccccc1
- Ratio [3]: 3
- Activity (B16-F10 [4]): Non-Toxic
- inhibition [5]: Dose-dependent effect
- Activity (B16-F10 [2]): 65.84%
- Activity (B16-F10 [6]): Dose-dependent effect
- inhibition [1]: 85.4%

Structure (SMILES): COc1ccc(C2CC(=O)Nc3ccccc32)cc1O (configuration not stated)
- inhibition [1]: 25.9%

Structure (SMILES): O=C(/C=C/c1ccc(O)cc1O)Nc1ccccc1
- IC50 (Tyrosinase): 25.6 nM
- inhibition [7]: Active
- Ratio [3]: 3
- Activity (B16-F10 [4]): Non-Toxic
- inhibition [5]: Dose-dependent effect
- Activity (B16-F10 [2]): 63.97%
- Activity (B16-F10 [6]): Dose-dependent effect

Structure (SMILES): O=C1CC(c2ccc(O)cc2)c2ccccc2N1 (configuration not stated)
- inhibition [1]: inactive

Continued, in another order:

- inhibition [1]: inactive
Structure (SMILES): O=C(/C=C/c1ccc(O)c(O)c1)Nc1ccccc1

- inhibition [1]: inactive
Structure (SMILES): CCN(CC)C(=O)/C=C/c1ccc(O)c(O)c1

- inhibition [1]: 31.5%
Structure (SMILES): COc1ccc(/C=C/C(=O)NCc2ccccc2)cc1O

- inhibition [1]: 20.7%
Structure (SMILES): CCN(CC)C(=O)/C=C/c1ccc(OC)c(O)c1

- Ratio [3]: 3
- inhibition [5]: Dose-dependent effect
- inhibition [1]: 82.9%
Structure (SMILES): COc1cc(/C=C/C(=O)NCc2ccccc2)ccc1O
- Activity (B16-F10 [4]): Non-Toxic
- Activity (B16-F10 [2]): 80.43%
- Activity (B16-F10 [6]): Dose-dependent effect

- inhibition [1]: 61.9%
Structure (SMILES): CCN(CC)C(=O)/C=C/c1ccc(O)c(OC)c1

- IC50 (Tyrosinase): 11.2 nM
- inhibition [7]: Active
- Ratio [3]: 3
- inhibition [5]: Dose-dependent effect
- inhibition [1]: 96.2%
Structure (SMILES): CCN(CC)C(=O)/C=C/c1ccc(O)cc1O
- Activity (B16-F10 [4]): Non-Toxic
- Activity (B16-F10 [2]): 78.07%
- Activity (B16-F10 [6]): Dose-dependent effect

- inhibition [1]: 59%
Structure (SMILES): COc1cc(/C=C/C(=O)Nc2ccccc2)ccc1O

- inhibition [1]: 10%
Structure (SMILES): O=C(/C=C/c1ccc(O)c(O)c1)NCc1ccccc1

- inhibition [1]: inactive
Structure (SMILES): CCN(CC)C(=O)/C=C/c1ccc(O)cc1

- inhibition [1]: 29.7%
Structure (SMILES): COc1ccc(/C=C/C(=O)Nc2ccccc2)cc1O

— ChEMBL document CHEMBL4325856, “Synthesis of cinnamic amide derivatives and their anti-melanogenic effect in α-MSH-stimulated B16F10 melanoma cells” (Eur J Med Chem, 2019)
